Insulin prom up = MIN6 insulin promoter up-regulation; MIN6 insulin promoter-GFP reporter, high-content imaging; active compounds read high; z-score at 5 µM; actives 0.3% (n = 190,000);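 active means z-score above 3 at 5 µM with at least 500 cells counted in the well; inconclusive means wells under 500 cells, flagged as cytotoxic or low count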
Furin inhibitor = blocks human furin protease activity | inhibition, % at 20 µM or 30 µM | purified furin, fluorogenic substrate cleavage | actives 0.061% (n = 220,000) | AID 463115; in the data active means inhibition above about 25%
Target sequence (P09958 108-714 limits assumed): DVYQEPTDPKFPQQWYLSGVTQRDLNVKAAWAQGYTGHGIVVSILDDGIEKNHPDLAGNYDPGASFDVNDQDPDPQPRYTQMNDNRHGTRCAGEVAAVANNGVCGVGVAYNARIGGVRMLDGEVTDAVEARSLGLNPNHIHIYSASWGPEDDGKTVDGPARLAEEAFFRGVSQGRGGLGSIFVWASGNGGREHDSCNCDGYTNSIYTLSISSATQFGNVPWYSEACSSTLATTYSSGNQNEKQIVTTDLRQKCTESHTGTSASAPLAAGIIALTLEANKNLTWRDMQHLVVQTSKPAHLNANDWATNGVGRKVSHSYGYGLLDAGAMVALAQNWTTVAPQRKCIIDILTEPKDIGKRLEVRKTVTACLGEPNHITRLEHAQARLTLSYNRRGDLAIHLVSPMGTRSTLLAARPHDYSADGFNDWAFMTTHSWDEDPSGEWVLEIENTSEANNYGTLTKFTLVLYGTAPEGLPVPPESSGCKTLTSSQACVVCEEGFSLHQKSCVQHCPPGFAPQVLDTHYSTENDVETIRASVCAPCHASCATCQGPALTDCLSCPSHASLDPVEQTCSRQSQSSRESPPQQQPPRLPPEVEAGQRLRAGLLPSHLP
Autophagy HCS = alters autophagy in cells. MEF GFP-LC3 puncta imaging; test concentration mostly 10 µM. calls only at 10 µM (by protocol). actives 0.98% (n = 190,000);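 active means percentage of spot-positive cells more than 3 SD above its plate mean, without a fluorescence outlier flag or 80% toxicity; inconclusive means no clear call, values can overlap the other calls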
b-catenin transl = beta-catenin nuclear translocation modulation. actives 0.3% (n = 190,000). HeLa beta-catenin nuclear translocation, immunofluorescence imaging. nuclear translocation activity, % at 5 µM;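 active means nuclear translocation activity above 50% at 5 µM, with a well cell count of 50 or more; inconclusive means wells under 50 cells across six images, flagged as toxic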;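 further: per-cell ratio of nuclear to cytoplasmic median beta-catenin stain intensity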
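Test system: human HeLa cells, endogenous beta-catenin. Times: 24 h compound exposure, 37°C. Measured by: beta-catenin immunofluorescence imaging with DAPI.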
MT stabilize HCS = microtubule stabilization, imaging screen | % tubulin-high responders, % at 10 µM | AID 2205 | actives 0.83% (n = 200,000) | HeLa tubulin immunostaining HCS, 24 h; share of cells brighter than vehicle mean+2SD;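 active means plate Z-score above 3 for both tubulin-high and condensed-nucleus cell shares, with cell loss under 80%, at 10 µM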;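 further: anti alpha tubulin signal scored within the nucleus-defined area of each cell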
HSV augment = HSV replication enhancement; AID 1956; actives 0.005% (n = 220,000); HSV replication augmentation in cells, fold increase; maximum fold increase; in the data active means maximum fold increase above about 1.5; inconclusive means no clear call, values can overlap the other calls; tested in PC3 cells
Numbers stand for hits; - = inactive; ? = inconclusive; . = no result given; + = active, no number. Hits are enriched below; roughly 1.9% of the tested compounds scored in any of these assays.

SMILES	Insulin prom up	Furin inhibitor	Autophagy HCS	b-catenin transl	MT stabilize HCS	HSV augment
O=[N+]([O-])c1ccc(CSc2nnc(Cc3ccccc3)n2-c2ccc(F)cc2)cc1	-	-	+	-	-	-
CCOC(=O)C1C(c2cccnc2)NC(=O)NC1(O)C(F)(F)F (centres undefined)	-	-	-	-	17	-
COc1ccc(CCn2c(N)c(C(=O)NCc3ccco3)c3nc4ccccc4nc32)cc1OC	-	-	-	-	-	-
N=c1sccn1CC(=O)Nc1ccc(SC(F)F)cc1	-	-	+	-	-	-
CC1CC(=O)c2c(cc3c(-c4c(O)cc(O)c5c(O)c6c(cc45)OC(C)CC6=O)c(O)cc(O)c3c2O)O1 (centres undefined)	-	-	-	-	32	-
CCCN1C(=O)/C(=C/c2c(NCCCOC(C)C)nc3c(C)cccn3c2=O)SC1=S	.	-	+	-	-	?
COc1ccccc1NC(=O)N(Cc1ccco1)Cc1cc2ccc(C)c(C)c2[nH]c1=O	-	-	-	122	-	-
COCCCN1C(=O)c2[nH]nc(-c3ccccc3O)c2C1c1cccc(Cl)c1 (centres undefined)	.	-	+	-	36	-
Cc1ccc2c(c1)nnn2C1CCN(S(=O)(=O)c2ccc(C(=O)N3CC(C)CC(C)C3)cc2)CC1 (centres undefined)	-	-	-	-	20	-
CCCCc1nc2sc3c(SCC(=O)NCc4ccco4)ncnc3c2c2c1CCC2	-	-	-	-	33	-
O=[N+]([O-])c1ccc(-c2ccc(/C=N/Nc3nc(N4CCCC4)nc(N4CCCC4)n3)o2)cc1	-	-	+	-	35	-
O=C(Cn1ncn2c(cc3ccccc32)c1=O)NCc1ccco1	3.8	-	-	-	-	-
Cc1ccc(NC(=O)COC(=O)CN2C(=O)NC(C)(C)C2=O)cc1S(=O)(=O)N1CCOCC1	-	-	-	-	-	-
NC(=O)c1ccc(NCCCN2CCOCC2)c([N+](=O)[O-])c1	-	-	-	-	-	-
CC(C)N1CCC(=NNc2ccc(S(=O)(=O)N3CCOCC3)cc2[N+](=O)[O-])CC1	.	-	-	-	-	-
N=c1n(CCN2CCCCC2)c2ccccc2n1CC(O)c1cccc(Br)c1 (centres undefined)	.	-	-	-	-	-
COCCNc1nnnc2c1sc1nc(N3CCOCC3)c3c(c12)CCCC3	-	-	-	-	-	-
Cc1noc(C)c1COc1ccc(CC(=O)NCc2ccccc2)cc1	-	-	-	-	19.7	-
CSc1nc(SCC(=O)NCc2ccco2)c2c3c(sc2n1)COC(C)(C)C3	-	-	-	-	35	-
CCOC(=O)c1c(NC(=O)C2COc3ccccc3O2)sc2c1CC(C)(C)NC2(C)C (centres undefined)	-	-	-	-	-	-
N=c1n(CCN2CCCCC2)c2ccccc2n1CC(O)COc1ccccc1 (centres undefined)	-	-	+	-	-	-
COc1ccc(CN2C(=O)c3ccccc3C2C(=O)NCc2cccnc2)c(OC)c1 (centres undefined)	-	-	+	-	-	-
N#Cc1sc2nc(-c3cccs3)cc(-c3ccccc3)c2c1N	.	-	-	.	-	-
COc1cc(/C=N/Nc2nc(C)nc3c2cnn3-c2ccccc2)ccc1O	-	-	-	63	16	-
N#Cc1ccc(-c2cccnc2)nc1SCc1ccc(Cl)c(Cl)c1	.	-	-	-	-	-
SMILES	Insulin prom up	Furin inhibitor	Autophagy HCS	b-catenin transl	MT stabilize HCS	HSV augment
Cc1ccnc(NC(=O)CSc2cc(=O)n(C)c3ccccc23)c1	-	-	+	-	-	-
COc1ccccc1C(=O)N/C(=C/c1ccc(Br)cc1)C(=O)N1CCCC1	-	-	-	-	-	-
O=C(NC1CCCCCC1)c1cccs1	.	-	-	.	-	-
CCN(CC)c1ccc(NC(=O)c2cc(Cl)ccc2OC)cc1	-	-	-	.	-	-
CCCCCCCCCCCC(=O)NC1CCS(=O)(=O)C1 (centres undefined)	-	-	-	-	-	-
CCCCC1(Cc2ccc(OC)c([N+](=O)[O-])c2)C(=O)N(c2ccccc2)N(c2ccccc2)C1=O	-	-	-	-	-	-
Cc1ccc(/C=N/NC(=O)c2csc3c2CCCC3)cc1	-	-	+	-	20	-
CCOC(=O)N1CCN(C(=O)CCCn2nc(C)c3sc4ccccc4c3c2=O)CC1	-	-	-	-	-	-
O=C1C(c2ccnc3ccccc23)=C(O)c2ccccc21	-	-	+	-	-	-
CCn1c2ccccc2c2cc(Nc3cc(C)nc4ncnn34)ccc21	.	-	-	94	-	-
CCOc1c(Br)cc(C(N)=O)cc1OCc1ccccc1	-	-	-	-	-	-
Cc1cc(C)cc(N=c2c([N+](=O)[O-])nn(-c3cccc(Cl)c3)n2O)c1	-	-	+	.	-	-
N=c1n(Cc2ccccc2)c2ccccc2n1CC(O)COc1ccccc1 (centres undefined)	-	-	-	-	-	-
Cc1ccnc(NC(=O)/C=C/c2cccs2)c1	-	-	-	-	14	.
COC(=O)N/N=C/c1cn(Cc2ccccc2Cl)c2ccccc12	-	-	-	-	-	-
NNC(=O)CCc1nc2ccc(O)cc2[nH]1	-	-	-	-	-	-
CCOc1ccc(C(C)NC(=O)Cc2ccccc2F)cc1OCC (centres undefined)	-	-	-	-	-	-
CCC1=Nc2cc(C(=O)NCCCOC(C)C)ccc2Sc2ccccc21	-	-	+	.	-	-
CCc1cc2c(CN3CCN(CCO)CC3)cc(=O)oc2cc1O	3.6	-	-	-	-	-
O=C(CSc1n[nH]c(=O)[nH]c1=O)NC1CCCCC1	-	-	.	-	.	-
COC(=O)CSc1nc(C)cc(C(F)(F)F)c1C#N	-	-	-	-	-	-
CCOc1ccc2[nH]c(=O)c(C(c3nnnn3C3CCCCC3)N3CCN(CC)CC3)cc2c1 (centres undefined)	-	-	-	-	-	-
C=CCNC(=O)C1CCC(C(=O)NCC=C)CC1 (centres undefined)	-	-	-	-	-	-
CCOC(=O)C1=C(N)N(c2cc(S(=O)(=O)N3CCOCC3)ccc2Cl)C(=O)C1	-	-	-	-	-	-
CCCCN1CC(O)=C(c2nc(-c3ccc(Cl)cc3)cs2)C1=N	-	-	+	.	-	-
CCN(CC)c1ccc(NC(=O)c2cccc(F)c2)c(C)c1	-	-	-	-	37	-
COc1ccc(/C=N/Nc2ccc([N+](=O)[O-])cc2)cc1Cn1cc([N+](=O)[O-])cn1	-	-	-	51	-	-
O=c1oc2ccccc2c(Nc2cc3ccccc3cc2O)c1[N+](=O)[O-]	.	-	-	-	17.5	-
O/C(=C\c1ccc2ccccc2n1)c1ccc(O)cc1O	-	-	-	-	-	.
NCCCC[C@H](NC(=O)C1CCNCC1)c1nnc(CN)o1	-	-	-	-	-	-

Screening results as filed in PubChem BioAssay.
